A short description of data set [1]: Half life in mouse liver microsomes. The class given is ADME, Microsome. (In general: Microsomes from liver hold many membrane-bound enzymes, among them those of drug oxidation.)
A further data set concerns the target Cytochrome P450 3A4 (Homo sapiens, UniProt P08684). In words: Inhibition of human CYP3A4. Type of data set: ADME.
In the next data set the test system is CCRF-CEM. Description: Growth inhibition of human CCRF-CEM cells after 72 hrs by MTS assay. The class given is functional. Background: Tetrazolium assays rely on reduction of a dye to a coloured formazan, in cell work by metabolically active cells.
For a further data set, the system named is NCI-H460. Description: Growth inhibition of human NCI-H460 cells after 72 hrs by MTS assay. Type of data set: functional. The following applies: NCI-H460, 72 h.
Another data set has as its system COLO 205. In words: Growth inhibition of human COLO205 cells after 72 hrs by MTS assay. Type of data set: functional. The following applies: COLO 205, 72 h.
A short description of data set [2]: Apparent permeability from basolateral to apical side in human Caco2 cells at 10 uM. The class given is ADME, cell-based. The settings on record: Caco-2. The method in brief: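 Caco-2 monolayers, test compound at 10 μM. Apparent permeability measured in both directions, apical to basolateral and basolateral to apical. Efflux ratio = P_app B to A / P_app A to B. Run by a contract lab following published methods. Mean of three independent triplicate experiments.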
Background: Caco-2 monolayers are a common model of the intestinal barrier.

A further data set has as its system UACC-62. Description: Growth inhibition of human UACC62 cells after 72 hrs by MTS assay. The class given is functional. The settings on record: UACC-62, 72 h.
In another data set the test system is MOLT-4. In words: Growth inhibition of human MOLT4 cells after 72 hrs by MTS assay. Type of data set: functional. The following applies: MOLT-4, 72 h.
The subject of another data set is HT-29. In words: Growth inhibition of human HT-29 cells after 72 hrs by MTS assay. The settings on record: HT-29, 72 h. Type of data set: functional.
In another data set the test system is SNB-75. Description: Growth inhibition of human SNB75 cells after 72 hrs by MTS assay. Type of data set: functional. The following applies: SNB-75, 72 h.
Data set [3] is described as follows: Lipophilicity, log D of the compound in pH 7.4 PBS buffer. Type of data set: physicochemical.
Data set [4] in a line: Solubility in neutral water. Type of data set: physicochemical.
The test system of the next data set is NCI-H322M. Description: Growth inhibition of human NCI-H322M cells after 72 hrs by MTS assay. The class given is functional.
Data set [5] is described as follows: Half life in mouse plasma. Type of data set: ADME, cell-free.
The next data set has as its system OVCAR-5. Description: Growth inhibition of human OVCAR5 cells after 72 hrs by MTS assay. Type of data set: functional. The settings on record: OVCAR-5, 72 h.
For the next data set, the system named is HCT-116. Description: Growth inhibition of human HCT116 cells after 72 hrs by MTS assay. The class given is functional. The settings on record: HCT-116, 72 h.

By half-life is commonly meant the time in which the quantity being followed falls by half. The low end stands for rapid decline, the high end for slow decline. The term GI50 denotes the concentration that inhibits growth by half. A high value points to lower sensitivity of the cells. Usually Papp B→A stands for how fast a substance crosses the layer from the basolateral side. Usually logD stands for lipophilicity at a set pH, counting ionised and neutral species. What is called solubility is the concentration that dissolves in the medium under given conditions. High values mean a readily soluble substance, low ones a poorly soluble substance.

Sequence of Cytochrome P450 3A4 (P08684 whole entry): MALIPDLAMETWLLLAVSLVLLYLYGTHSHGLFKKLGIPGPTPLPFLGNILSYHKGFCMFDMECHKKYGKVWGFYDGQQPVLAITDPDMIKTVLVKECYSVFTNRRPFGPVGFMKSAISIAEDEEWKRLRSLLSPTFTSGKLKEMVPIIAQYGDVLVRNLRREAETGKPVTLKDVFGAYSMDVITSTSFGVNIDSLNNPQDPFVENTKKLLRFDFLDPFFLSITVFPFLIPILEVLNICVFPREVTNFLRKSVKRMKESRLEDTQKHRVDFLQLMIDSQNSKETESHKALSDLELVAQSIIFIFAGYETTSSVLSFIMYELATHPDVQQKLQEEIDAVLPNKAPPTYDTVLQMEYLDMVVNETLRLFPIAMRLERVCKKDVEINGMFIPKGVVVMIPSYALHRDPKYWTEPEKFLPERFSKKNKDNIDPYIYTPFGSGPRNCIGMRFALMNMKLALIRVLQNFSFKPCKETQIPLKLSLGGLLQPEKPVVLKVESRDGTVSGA

As to `O=C(CCCCCCC(=O)Nc1ccccc1)NO` [VORINOSTAT], the half-life in [1] is 1.37 h; in data set [5], 3.3 h. This compound also had an INH at Cytochrome P450 3A4 of 24.8 µM. Further, the concentration for 50% growth inhibition (GI50) in the data set with CCRF-CEM was 800 nM; in the data set with NCI-H460, 790 nM; in the data set with COLO 205, 790 nM; with UACC-62, 400 nM; in the data set on MOLT-4 it was 400 nM; with HT-29, 790 nM. Moreover, the GI50 amounted to 790 nM with SNB-75, 790 nM in the data set with NCI-H322M, 790 nM in the data set on OVCAR-5 and 400 nM in the data set on HCT-116. In addition, the Papp B→A at 10 µM in data set [2] was 1.7 ×10⁻⁶ cm/s. This compound also had a logD in [3] of 1. Further, the solubility in [4] was > 170 µg/mL.
